Assays:
[1] = tested on: Human alphaherpesvirus 1; test: Antiviral activity against HSV1 F VR 733 infected in African green monkey Vero cells assessed as inhibition of virus-induced cytopathic effect; assay type: functional, organism-based; details: Human alphaherpesvirus 1, Strain F ATCC VR 733, Vero
[2] = tested on: Influenza A virus; test: Antiviral activity against Influenza A virus A/95-359 infected in MDCK cells assessed as inhibition of virus-induced cytopathic effect; assay type: functional, organism-based; details: A/95-359, MDCK
Outline: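 MDCK cells; IC50 given as the mean of three independent determinations.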

[3] = Selectivity index, ratio of TC50 for African green monkey Vero cells to IC50 for HSV1 strain F VR 733 infected in African green monkey Vero cells; assay type: toxicity; details: read-out: Selectivity Index
Outline: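 Calculated as TC50/IC50 in Vero cells. TC50 is the cytotoxic concentration that inhibits Vero cell growth by 50%. No SI was assigned where it could not be determined under the test conditions.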

[4] = Cytotoxicity against African green monkey Vero cells measured after 48 hrs; assay type: cell-based; details: chlorocebus sabaeus, read-out: TC50
Outline: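 TC50 is the concentration that inhibits Vero cell growth by 50%. It is used with the antiviral IC50 to give a selectivity index (TC50/IC50).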

[5] = Cytotoxicity against MDCK cells measured after 48 hrs; assay type: cell-based, Canis lupus familiaris; details: dog, read-out: TC50
Outline: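 TC50 is the concentration that inhibits MDCK cell growth by 50%, reported as the mean of three independent determinations. It is paired with the anti-influenza A IC50 to give a selectivity index (TC50/IC50).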

[6] = Selectivity index, ratio of TC50 for MDCK cells to IC50 for Influenza A virus A/95-359 infected in MDCK cells; assay type: toxicity, cell-based; details: dog, read-out: Selectivity Index
Outline: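 Ratio of TC50 to IC50, both in MDCK cells. TC50 is the concentration that inhibits MDCK cell growth by 50%. Values are means of three independent determinations. No SI was assigned where it could not be determined under the test conditions.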

SMILES | IC50 [1] [µM] | IC50 [2] [µM] | selectivity ratio [3] | CC50 at 48 h [4] [µM] | CC50 at 48 h [5] [µM] | selectivity ratio [6]
CC1=C2C3=CC[C@@H]4[C@@]5(C)C[C@@H](O)[C@@H](O)[C@@](C)(CO)[C@@H]5CC[C@@]4(C)[C@]3(C)CC[C@@]23CC[C@]1(C)OO3 | 6.41 | > 33.3 | 3.6 | 23.1 | 57.7 | –
CC(=O)CCC1=C(C(C)=O)C2=CC[C@@H]3[C@@]4(C)C[C@@H](O)[C@@H](O)[C@](C)(CO)[C@@H]4CC[C@@]3(C)[C@]2(C)CC1 | > 33.3 | > 33.3 | – | 69.3 | > 100 | –
Cc1ccc2c(c1C)C1=CC[C@@H]3[C@@]4(C)C[C@@H](O)[C@H](O)[C@@](C)(CO)[C@@H]4CC[C@@]3(C)[C@]1(C)CC2 | 0.41 | 1.23 | 4.3 | 1.78 | 3.7 | 3
CC1=C2C3=CC[C@@H]4[C@@]5(C)CC[C@@H](O)[C@](C)(CO)[C@@H]5CC[C@@]4(C)[C@]3(C)CC[C@]23CC[C@@]1(C)OO3 | > 11.1 | > 11.1 | – | 33.3 | 19.2 | –
CC1=C2C3=CC[C@@H]4[C@@]5(C)CC[C@@H](O)[C@@](C)(CO)[C@@H]5CC[C@@]4(C)[C@]3(C)CC[C@@]23CC[C@]1(C)OO3 | > 11.1 | > 11.1 | – | 57.7 | 19.2 | –
Cc1ccc2c(c1C)C1=CC[C@@H]3[C@@]4(C)[C@H](O)[C@@H](O)[C@@H](O)[C@@](C)(CO)[C@@H]4CC[C@@]3(C)[C@]1(C)CC2 | > 0.41 | > 1.23 | – | 1.78 | 2.57 | –
Cc1ccc2c(c1C)C1=CC[C@@H]3[C@@]4(C)CC[C@@H](O)[C@](C)(CO)[C@@H]4CC[C@@]3(C)[C@]1(C)CC2 | > 1.23 | > 11.1 | – | 5.34 | 19.2 | –
Cc1ccc2c(c1C)C1=CC[C@@H]3[C@@]4(C)C[C@@H](O)[C@@H](O)[C@](C)(CO)[C@@H]4CC[C@@]3(C)[C@]1(C)CC2 | > 1.23 | > 3.7 | – | 3.7 | 7.7 | –
Cc1ccc2c(c1C)C1=CC[C@@H]3[C@@]4(C)[C@H](O)C[C@@H](O)[C@](C)(CO)[C@@H]4CC[C@@]3(C)[C@]1(C)CC2 | > 3.7 | > 3.7 | – | 11.1 | 16 | –
Nc1nc2c(ncn2COCCO)c(=O)[nH]1 [ACYCLOVIR] | 0.41 | – | > 244 | > 100 | – | –
CCOC(=O)C1=C[C@@H](OC(CC)CC)[C@H](NC(C)=O)[C@@H](N)C1 [OSELTAMIVIR] | – | 1.63 | – | – | – | –
